Data: ChEMBL document CHEMBL1150802, “Ampicillin-resistant non-beta-lactamase-producing Haemophilus influenzae in Spain: recent emergence of clonal isolates with increased resistance to cefotaxime and cefixime” (2007)
Converted amounts (≈) assume the structure as drawn.

Tests used:
Assay type in all cases: functional
[1] = system: Haemophilus influenzae; assay: Antibacterial activity against Haemophilus influenzae group I isolates with ftsI gene mutation by broth microdilution method
How it was run: (§1)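 Clinical isolates were tested by broth microdilution in Haemophilus test medium following CLSI guidelines, with H. influenzae ATCC 49247 as the QC strain. β-Lactamase was detected by chromogenic nitrocefin test. ftsI was PCR-amplified and sequenced across nt 936–1640 (aa 327–540). Classes: BLNAS (no mechanism), BLNAR (ftsI substitutions), BLPAR (β-lactamase only), BLPACR (both). Agents tested were amoxicillin, amoxicillin-clavulanate (2:1), cefaclor, cefuroxime, cefotaxime and cefixime.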

[2] = system: Haemophilus influenzae; assay: Antibacterial activity against beta-lactamase producing amoxicillin-clavulanic acid-resistant Haemophilus influenzae isolate by broth microdilution method; how it was run: as §1
[3] = system: Haemophilus influenzae; assay: Antibacterial activity against Haemophilus influenzae group III-like isolates with ftsI gene mutation by broth microdilution method; how it was run: as §1
[4] = system: Haemophilus influenzae; assay: Antibacterial activity against beta-lactamase positive ampicillin resistant Haemophilus influenzae isolate by broth microdilution method; how it was run: as §1
[5] = system: Haemophilus influenzae; assay: Antibacterial activity against beta-lactamase nonproducing ampicillin susceptible Haemophilus influenzae isolate by broth microdilution method; how it was run: as §1
[6] = system: Haemophilus influenzae; assay: Antibacterial activity against Haemophilus influenzae group IIc isolates with ftsI gene mutation by broth microdilution method; how it was run: as §1
[7] = system: Haemophilus influenzae; assay: Antibacterial activity against beta-lactamase nonproducing ampicillin susceptible Haemophilus influenzae isolate assessed as percent susceptible isolates by broth microdilution method
How it was run: (§2)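 Broth microdilution in Haemophilus test medium per CLSI guidelines on clinical isolates, with H. influenzae ATCC 49247 as quality-control strain; β-lactamase production detected by nitrocefin chromogenic cephalosporin test; isolates classed by β-lactamase status and ftsI (PBP 3) sequencing of amino acids 327 to 540. Agents tested: amoxicillin, amoxicillin-clavulanic acid (2:1), cefaclor, cefuroxime, cefotaxime, cefixime.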

[8] = system: Haemophilus influenzae; assay: Antibacterial activity against beta-lactamase positive ampicillin resistant Haemophilus influenzae isolate assessed as percent resistant isolates by broth microdilution method; how it was run: as §1
[9] = system: Haemophilus influenzae; assay: Antibacterial activity against beta-lactamase positive ampicillin resistant Haemophilus influenzae isolate assessed as percent susceptible isolates by broth microdilution method; how it was run: as §1
[10] = system: Haemophilus influenzae; assay: Antibacterial activity against beta-lactamase producing amoxicillin-clavulanic acid-resistant Haemophilus influenzae isolate assessed as percent resistant isolates by broth microdilution method; how it was run: as §1
[11] = system: Haemophilus influenzae; assay: Antibacterial activity against beta-lactamase nonproducing ampicillin resistant Haemophilus influenzae isolate assessed as percent susceptible isolates by broth microdilution method; how it was run: as §1
[12] = system: Haemophilus influenzae; assay: Antibacterial activity against Haemophilus influenzae group IIb isolates with ftsI gene mutation by broth microdilution method; how it was run: as §1
[13] = system: Haemophilus influenzae; assay: Antibacterial activity against Haemophilus influenzae group IId isolates with ftsI gene mutation by broth microdilution method; how it was run: as §1
[14] = system: Haemophilus influenzae; assay: Antibacterial activity against beta-lactamase producing amoxicillin-clavulanic acid-resistant Haemophilus influenzae isolate assessed as percent susceptible isolates by broth microdilution method; how it was run: as §2
[15] = system: Haemophilus influenzae; assay: Antibacterial activity against beta-lactamase nonproducing ampicillin resistant Haemophilus influenzae isolate by broth microdilution method; how it was run: as §1
[16] = system: Haemophilus influenzae; assay: Antibacterial activity against Haemophilus influenzae group IIa isolates with ftsI gene mutation by broth microdilution method; how it was run: as §1
[17] = system: Haemophilus influenzae; assay: Antibacterial activity against beta-lactamase nonproducing ampicillin resistant Haemophilus influenzae isolate assessed as percent resistant isolates by broth microdilution method; how it was run: as §1
[18] = system: Haemophilus influenzae; assay: Antibacterial activity against beta-lactamase nonproducing ampicillin susceptible Haemophilus influenzae isolate assessed as percent resistant isolates by broth microdilution method; how it was run: as §1

SMILES | MIC [1] [µg/mL] | MIC50 [1] [µg/mL] | MIC90 [1] [µg/mL] | MIC50 [2] [µg/mL] | MIC90 [2] [µg/mL] | MIC50 [3] [µg/mL] | MIC50 [4] [µg/mL] | MIC90 [4] [µg/mL] | MIC50 [5] [µg/mL] | MIC90 [5] [µg/mL] | MIC50 [6] [µg/mL] | Activity [7] [%] | Activity [8] [%] | Activity [10] [%] | Activity [11] [%] | MIC50 [12] [µg/mL] | MIC50 [13] [µg/mL] | MIC90 [13] [µg/mL] | Activity [14] [%] | MIC50 [15] [µg/mL] | further results
N[C@@H](C(=O)N[C@@H]1C(=O)N2C(C(=O)O)=C(Cl)CS[C@H]12)c1ccccc1 [CEFACLOR ANHYDROUS] | 2 (≈ 5.44 µM) | 2 (≈ 5.44 µM) | 8 (≈ 21.8 µM) | 4 | ≥ 16 | 4 (≈ 10.9 µM) | 4 (≈ 10.9 µM) | 8 (≈ 21.8 µM) | 2 (≈ 5.44 µM) | 4 (≈ 10.9 µM) | 8 (≈ 21.8 µM) | 100 | 8.9 | 24.3 | 87.9 | 4 (≈ 10.9 µM) | 2 (≈ 5.44 µM) | 8 (≈ 21.8 µM) | 75.7 | 4 (≈ 10.9 µM) | Activity [9]: 91.1%; MIC50 [16]: 8 µg/mL (≈ 21.8 µM); Activity [17]: 12.1%; Activity [18]: 0%
CO/N=C(\C(=O)N[C@@H]1C(=O)N2C(C(=O)O)=C(COC(N)=O)CS[C@H]12)c1ccco1 [CEFUROXIME] | 0.5 (≈ 1.18 µM) | 0.5 (≈ 1.18 µM) | 2 (≈ 4.71 µM) | 1 | 2 | 4 (≈ 9.43 µM) | 1 (≈ 2.36 µM) | 1 (≈ 2.36 µM) | 0.5 (≈ 1.18 µM) | 1 (≈ 2.36 µM) | 2 (≈ 4.71 µM) | 100 | 0 | 0 | 98 | 2 (≈ 4.71 µM) | 0.5 (≈ 1.18 µM) | 4 (≈ 9.43 µM) | 100 | 2 (≈ 4.71 µM) | MIC90 [3]: 8 µg/mL (≈ 18.9 µM); MIC90 [6]: 2 µg/mL (≈ 4.71 µM); MIC90 [12]: 2 µg/mL (≈ 4.71 µM); MIC [13]: 0.5 µg/mL (≈ 1.18 µM); MIC90 [15]: 4 µg/mL (≈ 9.43 µM); MIC50 [16]: 2 µg/mL (≈ 4.71 µM); MIC90 [16]: 4 µg/mL (≈ 9.43 µM); Activity [17]: 2%; Activity [18]: 0%
